14 molecules from ChEMBL document CHEMBL3259770, “Structure-activity relationship studies of the tricyclic indoline resistance-modifying agent” (J Med Chem, 2014) can be followed below.

Data set [1] concerns Staphylococcus aureus. The data set is described as follows: Antibacterial activity against methicillin-resistant Staphylococcus aureus ATCC 33592 after overnight incubation by broth microdilution assay in presence of 4 ug/ml meropenem. The class given is functional. The method, boiled down: (§1)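 Resensitization screen: compound from a 5 mg/mL DMSO stock, 2-fold serially diluted in MHB from 32 μg/mL final. Antibiotic was held at its CLSI-susceptible level: amoxicillin/clavulanic acid 4/2 μg/mL, cefazolin 8 μg/mL, meropenem 4 μg/mL. Final MRSA inoculum OD600 0.001, overnight at 37 °C with shaking. MRC was the concentration giving no visible overnight growth.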
A general note: Broth dilution looks for growth in wells or tubes with falling amounts of substance.

The test system of data set [2] is Staphylococcus aureus. The data set is described as follows: Antibacterial activity against methicillin-resistant Staphylococcus aureus ATCC BAA-44 after overnight incubation by broth microdilution assay in presence of 8 ug/ml cefazolin. The class given is functional. The method, boiled down: as §1
The nature of data set [3]: Cytotoxicity against human HeLa cells after 24 hrs by CellTiter-Glo assay. The class given is cell-based. The method in brief: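 HeLa cells seeded at 20 000 cells/well in DMEM with 10% FCS and 1% penicillin/streptomycin, grown 16 h at 37 °C, 5% CO2. Medium renewed, then compound added in DMSO to final 0.5–32 μg/mL, triplicate series. After 24 h at 37 °C, plates equilibrated to room temperature and viability read by CellTiter-Glo luminescence.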
In general terms: In ATP-based viability assays light output follows the ATP content of the culture.

Data set [4] concerns Staphylococcus aureus. The data set is described as follows: Antibacterial activity against methicillin-resistant Staphylococcus aureus ATCC BAA-44 after overnight incubation by broth microdilution assay in presence of 4 ug/ml amoxicillin and 2 ug/ml clavulanic acid. The class given is functional. The method in brief: as §1
A short description of data set [5]: Ratio of hemolytic activity in human RBC to antibacterial activity against methicillin-resistant Staphylococcus aureus ATCC BAA-44 in presence of 4 ug/ml amoxicillin and 2 ug/ml clavulanic acid.
Data set [6] concerns Staphylococcus aureus. The data set is described as follows: Antibacterial activity against methicillin-resistant Staphylococcus aureus ATCC BAA-44 after 18 hrs by broth microdilution assay. The class given is functional. As to conditions: ATCC BAA-44, 18 h. The method in brief: (§2)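 Day culture (OD600 0.15–0.4) diluted to OD600 0.002, then 2-fold on plating for a final inoculum of OD600 0.001. Plates were incubated at 37 °C with shaking for 18 h before reading growth.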

Data set [7] in a line: Hemolytic activity in human RBC at 64 ug/ml after 1 hr relative to control. In kind it is ADME, cell-based, Erythrocyte. As to conditions: red blood cells, read-out: Activity. The method, boiled down: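 Freshly drawn heparinized human blood centrifuged; RBCs washed three times in D-PBS and diluted to 1% of original pellet volume. Compound in DMSO added to final 64, 16 and 4 μg/mL. Incubated at 37 °C for 1 h with shaking, then centrifuged; supernatant hemoglobin read at 415 nm. Percent hemolysis taken against 1% Triton X-100 (100%) with DMSO as negative control. Triplicate; run within 3 h of the draw.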

In data set [8] the test system is Staphylococcus aureus. The data set is described as follows: Antibacterial activity against methicillin-sensitive Staphylococcus aureus ATCC 25923 after 18 hrs by broth microdilution assay. The class given is functional. As to conditions: ATCC 25923, 18 h. The method, boiled down:
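CLSI broth microdilution in Mueller–Hinton broth. Day culture (OD600 0.15–0.4) diluted to OD600 0.002, then 2-fold on addition to wells, giving a final inoculum of OD600 0.001.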

Data set [9] can be described thus: Ratio of hemolytic activity in human RBC to antibacterial activity against methicillin-resistant Staphylococcus aureus ATCC BAA-44 in presence of 8 ug/ml cefazolin.
Data set [10] can be described thus: Ratio of hemolytic activity in human RBC to antibacterial activity against methicillin-resistant Staphylococcus aureus ATCC 33592 in presence of 4 ug/ml meropenem.
The subject of data set [11] is Staphylococcus aureus. The data set is described as follows: Antibacterial activity against methicillin-resistant Staphylococcus aureus ATCC 33592 after 18 hrs by broth microdilution assay. The class given is functional. The conditions noted are these: ATCC 33592, 18 h. The method, boiled down:
as §2

Data set [12] has as its system Staphylococcus aureus. The data set is described as follows: Antibacterial activity against methicillin-resistant Staphylococcus aureus ATCC BAA-44 after 18 hrs by checkerboard test in presence of amoxicillin/clavulanic acid. In kind it is functional. The method in brief: (§3)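 Checkerboard synergy test in MHB, plates in duplicate. Compound was 2-fold diluted across the rows (8 to 0.016 μg/mL). […] Final inoculum OD600 0.001, 37 °C with shaking, 18 h. FICI was taken as FICA + FICB, each the MIC in combination over the MIC alone.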

In data set [13] the test system is Staphylococcus aureus. The data set is described as follows: Antibacterial activity against methicillin-resistant Staphylococcus aureus ATCC BAA-44 after 18 hrs by checkerboard test in presence of cefazolin. In kind it is functional. The method in brief: as §3
Data set [14] concerns Staphylococcus aureus. The data set is described as follows: Antibacterial activity against methicillin-resistant Staphylococcus aureus ATCC 33592 after 18 hrs by checkerboard test in presence of meropenem. The class given is functional. The method, boiled down: as §3

Values after ≈ are worked out from the molar mass of the structure shown.

For orientation: GI50 means the concentration giving 50% growth inhibition. As for `C=C1CCC[C@@H]2Nc3ccc(Br)cc3[C@]12CCNS(=O)(=O)c1ccc(I)cc1`, the MRC was 32 µg/mL in data set [1], 4 µg/mL in data set [2] and 4 µg/mL in [4]. In addition, it took 33 µg/mL (≈ 57.6 µM) to inhibit growth in data set [3] by half (GI50 at 24 h).
For `C=C1CCC[C@@H]2Nc3ccc(Cl)cc3[C@]12CCNS(=O)(=O)c1ccc(Cl)cc1`, the values for the MRC in [1], in data set [2] and in [4] were 8 µg/mL, 4 µg/mL and 8 µg/mL, respectively. This molecule registered a 50% growth inhibitory concentration (GI50) at 24 h in data set [3] of 35 µg/mL (≈ 80 µM).
Turning to `C=C1CCC[C@@H]2Nc3c(F)cc(Br)cc3[C@]12CCN`, the MRC was 16 µg/mL in [1], 32 µg/mL in [2] and more than 32 µg/mL in data set [4]. This molecule also came in with a GI50 at 24 h in data set [3] of 16.2 µg/mL (≈ 49.8 µM).
The matching figures for `C=C1CCC[C@@H]2Nc3ccc(Br)cc3[C@]12CCNS(=O)(=O)c1ccc(Br)cc1`: 8 µg/mL, 4 µg/mL, 4 µg/mL and 40 µg/mL (≈ 76 µM).
For `C=C1CCC[C@@H]2Nc3ccc(Br)cc3[C@]12CCNS(=O)(=O)c1ccc(Cl)c(Cl)c1`, in that order: 4 µg/mL, 2 µg/mL, 4 µg/mL and 12.8 µg/mL (≈ 24.8 µM).
The matching figures for `C=C1CCC[C@@H]2Nc3c(F)cc(Br)cc3[C@]12CCNS(=O)(=O)c1ccc(OC)cc1`: 8 µg/mL, 4 µg/mL, 8 µg/mL and 49 µg/mL (≈ 98.9 µM).
Take `C=C1CCC[C@@H]2Nc3c(F)cc(Br)cc3[C@]12CCNS(=O)(=O)c1ccc(C)cc1`: the MRC in data set [1], in [2] and in data set [4] was 4 µg/mL throughout. In addition, growth in data set [3] was halved (GI50 at 24 h) at 22 µg/mL (≈ 45.9 µM).
Regarding `C=C1CCC[C@@H]2Nc3c(F)cc(Br)cc3[C@]12CCNS(=O)(=O)c1ccc(F)cc1`, the MRC in data set [1], in [2] and in data set [4] was 4 µg/mL each time. Also, the GI50 at 24 h in [3] was 18.3 µg/mL (≈ 37.9 µM).
A word on the MIC: it is the least concentration at which growth counts as inhibited. The low end stands for greater potency, the high end for weaker potency. As for `C=C1CCC[C@@H]2Nc3c(F)cc(Br)cc3[C@]12CCNS(=O)(=O)c1ccc(Br)cc1`, the Ratio in [5], in data set [9] and in data set [10] was 64 each time. Moreover, the MIC in data set [6], in data set [8] and in data set [11] was more than 64 µg/mL throughout. In addition, in data set [7], the hemolysis at 1 h, 64 ug/ml was less than 2%. The MRC in data set [1], in data set [2] and in data set [4] was 1 µg/mL in each case. The same molecule registered a concentration for 50% growth inhibition (GI50) at 24 h in data set [3] of 22 µg/mL (≈ 40.4 µM). For the same molecule, the “fractional inhibitory concentration index (FICI)” value was determined as 0.0315 in data set [12], 0.0156 in data set [13] and 0.0315 in data set [14].
As to `C=C1CCC[C@@H]2Nc3c(F)cc(Br)cc3[C@]12CCNS(=O)(=O)c1ccc(I)cc1`, the results for the MRC in [1], in data set [2] and in [4] were 4 µg/mL, 2 µg/mL and 4 µg/mL, respectively. Halving of growth in data set [3] (GI50 at 24 h) required 19.6 µg/mL (≈ 33.1 µM).
Regarding `C=C1CCC[C@@H]2Nc3c(F)cc(Br)cc3[C@]12CCNS(=O)(=O)c1ccc(Cl)c(Cl)c1`, the MRC in data set [1], in data set [2] and in data set [4] was 4 µg/mL in each case. Further, in [3], the GI50 at 24 h turned out to be 31 µg/mL (≈ 58 µM).
As for `C=C1CCC[C@@H]2Nc3c(F)cc(Br)cc3[C@]12CCNS(=O)(=O)c1ccc(NC(C)=O)cc1`, the MRC in [1] was determined as 16 µg/mL; in data set [2], 32 µg/mL; in [4], 32 µg/mL. In data set [3], this molecule gave a 50% growth inhibitory concentration (GI50) at 24 h of 32 µg/mL (≈ 61.3 µM).
As to `C=C1CCC[C@@H]2Nc3c(F)cc(Br)cc3[C@]12CCNS(=O)(=O)c1ccc(C#N)cc1`, the MRC is 4 µg/mL in [1], 4 µg/mL in data set [2] and 8 µg/mL in data set [4]. The molecule further returned a concentration for 50% growth inhibition (GI50) at 24 h in data set [3] of 17 µg/mL (≈ 34.7 µM).
In the case of `C=C1CCC[C@@H]2Nc3c(F)cc(Br)cc3[C@]12CCNS(=O)(=O)c1ccc(C(F)(F)F)cc1`, the MRC in [1], in data set [2] and in data set [4] was 4 µg/mL in each case. The molecule also gave a concentration for 50% growth inhibition (GI50) at 24 h in [3] of 8.7 µg/mL (≈ 16.3 µM).
